Measured values reported in ChEMBL document CHEMBL1140407, “Design and synthesis of tricyclic corticotropin-releasing factor-1 antagonists” (J Med Chem, 2005).
pIC50, pKi: −log10 of the molar value.

Columns and labels:
[1] = target: T1, Corticotropin-releasing factor receptor 1 (Homo sapiens, UniProt P34998); test: Binding affinity for human corticotropin releasing factor receptor 1 expressed in LtK- cells using [125I]sauvagine; type: cell-based
T1 sequence (P34998 whole entry): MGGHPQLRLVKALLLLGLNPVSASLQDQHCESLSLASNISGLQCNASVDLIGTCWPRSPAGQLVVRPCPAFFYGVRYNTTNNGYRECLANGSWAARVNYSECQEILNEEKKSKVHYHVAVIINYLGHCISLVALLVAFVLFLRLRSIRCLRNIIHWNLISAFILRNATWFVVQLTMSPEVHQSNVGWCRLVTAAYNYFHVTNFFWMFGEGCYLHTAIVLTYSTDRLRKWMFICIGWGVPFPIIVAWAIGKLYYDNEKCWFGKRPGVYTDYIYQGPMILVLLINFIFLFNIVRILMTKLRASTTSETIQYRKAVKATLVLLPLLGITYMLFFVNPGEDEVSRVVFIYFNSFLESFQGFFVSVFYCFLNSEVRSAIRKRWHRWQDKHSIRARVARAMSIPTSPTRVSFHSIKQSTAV
Procedure, shortened: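 Buffer: DPBS with 10 mM MgCl2 and 2 mM EGTA, pH 7.4. Competitor 10 pM to 1 µM, run in duplicate, 2 h at room temperature. Bound ligand separated by vacuum filtration and counted by gamma counter. Nonspecific binding taken with excess unlabeled sauvagine. Ki from nonlinear curve fitting.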

[2] = target: T1, Corticotropin-releasing factor receptor 1; test: In vitro inhibition of CRF-stimulated cAMP production in cell membranes expressing human CRF1 receptor; type: functional, cell-based; conditions: in the assay text read “whole cells” for “cell membranes”
Procedure, shortened: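 Live whole L-hCRF1 cells (LtK- cells expressing human CRF1 receptor) were plated at 100 000 cells/well the day before and washed with DPBS. Buffer was DMEM without phenol red with 1 mM IBMX. CRF plus antagonist at various concentrations were added for 30 min at 37 °C in 5% CO2. Total cAMP was read by chemiluminescent immunoassay and IC50 was obtained by nonlinear curve fitting.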

Rattus norvegicus = species: Rattus norvegicus; test: In vitro Inhibition of CRF-stimulated ACTH release in rat anterior pituitary cells, upon 9 min incubation at 37 degree C; type: functional, cell-based; conditions: Pituitary gland cell, 4 h, in the assay text read “4 h incubation” for “9 min incubation”
Procedure, shortened: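 Pituitaries from 7-week-old female Sprague Dawley rats digested with collagenase (1.5 h, 37 °C), then neuraminidase (9 min, 37 °C). Cells cultured 2-3 days in 3% FCS/BBM-T at 40,000 cells/well. Antagonist (1 pM to 1 µM) added with 0.5 nM r/hCRF in BBM-T for 4 h at 37 °C. Medium ACTH measured by RIA.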

Row | pKi [1] | Compound | also measured
1 | 8.30 | CCCC(CCC)N1CCn2nc(-c3ccc(Cl)cc3Cl)c3nc(C)cc1c32 | 
2 | 8.10 | CC[C@H]1Cn2nc(-c3ccc(Cl)cc3C)c3nc(C)cc(c32)N1CC1CC1 | 
3 | 7.70 | CC[C@H]1Cn2nc(-c3ccc(Cl)cc3C(F)(F)F)c3nc(C)cc(c32)N1CC1CC1 | 
4 | 8.40 | CC[C@H]1Cn2nc(-c3ccc(C(F)(F)F)cc3Cl)c3nc(C)cc(c32)N1CC1CC1 | 
5 | 8.20 | CC[C@H]1Cn2nc(-c3ccc(C)cc3Cl)c3nc(C)cc(c32)N1CC1CC1 | 
6 | 7.80 | CC[C@H]1Cn2nc(-c3ccc(Cl)cc3Cl)c3nc(C)cc(c32)N1CC(C)C | 
7 | 7.20 | CC[C@H]1Cn2nc(-c3ccc(Cl)cc3Cl)c3nc(C)cc(c32)N1CC | 
8 | 8.30 | CCCCC(CCCC)N1CCn2nc(-c3ccc(Cl)cc3Cl)c3nc(C)cc1c32 | 
9 | 8.10 | Cc1cc2c3c(n1)c(-c1ccc(Cl)cc1Cl)nn3C[C@H](C)N2CC1CC1 | 
10 | 8.00 | CC[C@H]1Cn2nc(-c3ccc(OC)cc3C)c3nc(C)cc(c32)N1CC1CC1 | 
11 | 6.90 | CC[C@@H]1Cn2nc(-c3ccc(Cl)cc3Cl)c3nc(C)cc(c32)N1CC1CC1 | 
12 | 6.80 | CC[C@H]1Cn2nc(-c3ccc(C(=O)OC)cc3Cl)c3nc(C)cc(c32)N1CC1CC1 | 
13 | 7.30 | CC[C@H]1Cn2nc(-c3ccc(Cl)cc3Cl)c3nc(C)cc(c32)N1CCOC | 
14 | 6.10 | CC[C@H]1Cn2nc(-c3ccc(Cl)cc3Cl)c3nc(C)cc(c32)N1 | 
15 | 8.10 | CC[C@H]1Cn2nc(-c3ccc(C(C)C)cc3C(F)(F)F)c3nc(C)cc(c32)N1CC1CC1 | 
16 | 8.40 | CC[C@H]1Cn2nc(-c3ccc(OC)cc3Cl)c3nc(C)cc(c32)N1CC1CC1 | 
17 | 7.90 | CC[C@H]1Cn2nc(-c3ccc(F)cc3Cl)c3nc(C)cc(c32)N1CC1CC1 | 
18 | 8.20 | CCCCN1c2cc(C)nc3c(-c4ccc(Cl)cc4Cl)nn(c23)C[C@@H]1CC | 
19 | 6.80 | Cc1cc2c3c(n1)c(-c1ccc(Cl)cc1Cl)nn3CCN2C1CCCCC1 | 

Row | pKi [1] | Compound | also measured
20 | 7.50 | CCCN1c2cc(C)nc3c(-c4ccc(Cl)cc4Cl)nn(c23)C[C@@H]1CC | 
21 | 7.10 | Cc1cc2c3c(n1)c(-c1ccc(Cl)cc1Cl)nn3CCN2C(C)C | 
22 | 8.00 | Cc1cc2c3c(n1)c(-c1ccc(Cl)cc1Cl)nn3C[C@H](c1ccccc1)N2CC1CC1 | 
23 | 6.80 | CC[C@H]1Cn2nc(-c3ccc(Cl)cc3Cl)c3nc(C)cc(c32)N1Cc1ccccc1 | 
24 | 7.60 | CC[C@H]1Cn2nc(-c3ccc(Cl)cc3OC)c3nc(C)cc(c32)N1CC1CC1 | 
25 | 8.10 | CC[C@H]1Cn2nc(-c3ccc(C(F)(F)F)cc3C(F)(F)F)c3nc(C)cc(c32)N1CC1CC1 | 
26 | 7.10 | Cc1cc2c3c(n1)c(-c1ccc(Cl)cc1Cl)nn3CCN2CC1CC1 | 
27 | 6.40 | Cc1cc2c3c(n1)c(-c1ccc(Cl)cc1Cl)nn3CCN2CC(C)C | 
28 | 8.30 | Cc1cc2c3c(n1)c(-c1ccc(Cl)cc1Cl)nn3C[C@H](C(C)C)N2CC1CC1 | 
29 | 8.10 | CC[C@H]1Cn2nc(-c3ccc(OC)cc3C(F)(F)F)c3nc(C)cc(c32)N1CC1CC1 | 
30 | 8.40 | CCC[C@H]1Cn2nc(-c3ccc(Cl)cc3Cl)c3nc(C)cc(c32)N1CC1CC1 | 
31 | 7.70 | CC[C@H]1Cn2nc(-c3ccc(Cl)cc3Cl)c3nc(C)cc(c32)N1CC1CCC1 | 
32 | 7.30 | CC[C@H]1Cn2nc(-c3ccc(Cl)cc3F)c3nc(C)cc(c32)N1CC1CC1 | 
33 |  | CC[C@H]1Cn2nc(-c3ccc(Cl)cc3Cl)c3nc(C)cc(c32)N1CC1CC1 | pIC50 [2]: 7.10; pIC50 (Rattus norvegicus): 6.90
34 | 7.90 | CC[C@H]1Cn2nc(-c3ccc(C)cc3C)c3nc(C)cc(c32)N1CC1CC1 | 
35 | 8.40 | CCC(CC)N1CCn2nc(-c3ccc(Cl)cc3Cl)c3nc(C)cc1c32 | 
36 | 7.20 | CCC(COC)N1CCn2nc(-c3ccc(Cl)cc3Cl)c3nc(C)cc1c32 (centres undefined) | 
37 | 8.80 | CCCN(CC1CC1)c1cc(C)nc2c(-c3ccc(Cl)cc3Cl)nn(C)c12 | 
38 | 8.60 | CCCCN(CC)c1nc(C)nc2c1c(C)c(C)n2-c1c(C)cc(C)cc1C [ANTALARMIN] | 
